Active and inactive are the calls of the source.
Tests used:
L6 [1] = assay: Increase in protein synthesis in rat L6 cells assessed as [3H]-phenylalanine incorporation at 10 uM after 4 hrs by scintillation counting relative to control; assay type: functional
In short: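 L6 myotubes (differentiated in 2% serum) washed with serum-free DMEM. Incubated 4 h with 0.5 μCi/mL [3H]-phenylalanine plus vehicle (0.1% ethanol), compound (0.3–30 μM, or 10 μM), or 6.5 nM IGF-1. Protein precipitated with 5% TCA, dissolved in 0.5 N NaOH, scintillation-counted, normalized to mg protein (BCA). Triplicate; ANOVA/Dunnett.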

L6 [2] = assay: Decrease in protein degradation in rat L6 cells assessed as release of acid-soluble [3H]-phenylalanine into the media normalized by total protein at 10 uM after 4 hrs by scintillation counting relative to control; assay type: functional; design: scale not given: the % may be the effect or the level left
In short: (§1)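 L6 myoblasts differentiated 7–9 d in 2% serum into myotubes. Proteins labelled 16 h with 1.5 μCi/mL [3H]-phenylalanine, then washed. Cells treated 4 h in serum-free medium with vehicle (0.1% ethanol), compound (0.3–30 μM; single-point screen 10 μM), or 10 nM insulin. Medium TCA-precipitated and released [3H]-phenylalanine counted, normalized to mg cell protein (BCA). Triplicate; one-way ANOVA with Dunnett's test.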

L6 [3] = assay: Cytotoxicity against rat L6 cells up to 30 uM after 24 hrs by MTT assay; assay type: cell-based; conditions: l6, 24 h
In short: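 Fully differentiated L6 myotubes (myoblasts fused after 7–9 d in 2% serum) treated with compounds up to 30 μM against 0.1% ethanol vehicle. Viability by MTT assay in triplicate, read at 550 nm, alongside cytological observation.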

L6 [4] = assay: Activation of Akt phosphorylation at Ser473 in rat L6 cells at 10 uM after 1 hr by Western blot analysis; assay type: cell-based
In short: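 Differentiated L6 myotubes exposed to 10 μM compound for 1 h; IGF-1 6.5 nM for 10 min served as positive control. Lysis in ice-cold RIPA with 10 mM NaF, 2 mM orthovanadate, 1 mM PMSF and protease inhibitors, spun 12,000 g 20 min 4°C. Lysates normalized to 50 μg soluble protein, immunoblotted for phospho-Akt (Ser473); stripped blots reprobed for total Akt as loading control; ECL detection.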

L6 [5] = assay: Decrease in protein degradation in rat L6 cells assessed as release of acid-soluble [3H]-phenylalanine into the media normalized by total protein at 0.3 to 20 uM after 4 hrs by scintillation counting relative to control; assay type: functional, cell-based; in short: as §1
L6 [6] = assay: Decrease in protein degradation in rat L6 cells assessed as release of acid-soluble [3H]-phenylalanine into the media normalized by total protein at 1 uM after 4 hrs by scintillation counting relative to control; assay type: functional; design: scale not given: the % may be the effect or the level left; in short: as §1
NIH3T3 [7] = assay: Cytotoxicity against mouse NIH/3T3 cells at 0.3 to 30 uM after 24 hrs by MTT assay; assay type: cell-based; conditions: nih3t3, 24 h
In short: (§2)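 NIH-3T3 murine fibroblasts grown in DMEM with 10% FBS at 37°C in 5% CO2. Exposed to 0.3–30 μM for 24 h at 37 °C. MTT read at 550 nm. Absorbance expressed relative to vehicle control cells (taken as 100% proliferation). n=6 from repeated experiments.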

L6 [8] = assay: Increase in protein synthesis in rat L6 cells assessed as [3H]-phenylalanine incorporation at 0.3 to 30 uM after 4 hrs by scintillation counting relative to control
NIH3T3 [9] = assay: Cytotoxicity against mouse NIH/3T3 cells after 24 hrs by MTT assay; assay type: cell-based; conditions: NIH3T3, 24 h; in short: as §2
Rattus norvegicus [10] = assay: Upregulation of Adar1d gene expression in Wistar rat at 60 mg/kg, po qd for 24 days by PCR analysis relative to control; assay type: functional
In short: (§3)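 Male Wistar rats gavaged daily 24 d with 60 mg/kg or vehicle (5% DMSO in corn oil). RNA from pooled (n=5) frozen gastrocnemius samples run on a rat insulin signaling PCR array (84 genes). Fold change computed as 2^(-ΔCt), with a 4-fold threshold.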

Rattus norvegicus [11] = assay: Upregulation of Igfbp1 gene expression in Wistar rat at 60 mg/kg, po qd for 24 days by PCR analysis relative to control; assay type: functional; in short: as §3
Rattus norvegicus [12] = assay: Upregulation of Srebf1 gene expression in Wistar rat at 60 mg/kg, po qd for 24 days by PCR analysis relative to control; assay type: functional; in short: as §3
Rattus norvegicus [13] = assay: Upregulation of Fbp2 gene expression in Wistar rat at 60 mg/kg, po qd for 24 days by PCR analysis relative to control; assay type: functional; in short: as §3
Rattus norvegicus [14] = assay: Upregulation of Igf2 gene expression in Wistar rat at 60 mg/kg, po qd for 24 days by PCR analysis relative to control; assay type: functional
In short: (§4)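 Gastrocnemius muscle from male Wistar rats dosed orally with 60 mg/kg daily for 24 d, or vehicle. Conventional RT-PCR on individual muscle samples (n=5 per group), duplicate determinations. Compared with control by Student t test.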

Rattus norvegicus [15] = assay: Effect on Eif2b1 gene expression in Wistar rat at 60 mg/kg, po qd for 24 days by PCR analysis relative to control; assay type: functional, organism-based; design: dose 60 mg/kg; in short: as §3
Rattus norvegicus [16] = assay: Induction of Myod1 mRNA expression in Wistar rat at 60 mg/kg, po qd for 24 days by RT-PCR analysis relative to control; assay type: functional; in short: as §4
Rattus norvegicus [17] = assay: Induction of Myf5 mRNA expression in Wistar rat at 60 mg/kg, po qd for 24 days by RT-PCR analysis relative to control; assay type: functional; in short: as §4
Rattus norvegicus [18] = assay: Induction of Myf6 mRNA expression in Wistar rat at 60 mg/kg, po qd for 24 days by RT-PCR analysis relative to control; assay type: functional; in short: as §4
Rattus norvegicus [19] = assay: Induction of Myog mRNA expression in Wistar rat at 60 mg/kg, po qd for 24 days by RT-PCR analysis relative to control; assay type: functional; in short: as §4
Rattus norvegicus [20] = assay: Anabolic effect in Wistar rat assessed as increase in lean body mass at 60 mg/kg, po qd for 24 days; assay type: functional
Rattus norvegicus [21] = assay: Anabolic effect in Wistar rat assessed as increase in limb grip strength at 60 mg/kg, po qd for 24 days; assay type: functional, organism-based; design: dose 60 mg/kg

| Compound | Activity (L6 [1]) [%] | Activity (L6 [2]) [%] | Activity (L6 [3]) | Activity (L6 [4]) | Activity (NIH3T3 [7]) | further results |
| --- | --- | --- | --- | --- | --- | --- |
| CC[C@@H](C(C)C)[C@@H](O)[C@H](O)[C@@H](C)[C@H]1CC[C@H]2[C@@H]3COC(=O)[C@H]4C[C@H](O)[C@H](O)C[C@]4(C)[C@H]3CC[C@]12C | 13 | -15 | Non-toxic | Active |  |  |
| CC[C@@H](C(C)C)[C@H](O)[C@@H](O)[C@@H](C)[C@H]1CC[C@H]2[C@@H]3CC(=O)[C@H]4C[C@H](O)[C@H](O)C[C@]4(C)[C@H]3CC[C@]12C | 41 | -23 | Non-toxic | Active | Non-toxic | Activity (L6 [5]): Dose-dependent effect; Activity (L6 [6]): 8.7%; Activity (L6 [8]): 40.7% |
| CC(C)[C@@H](C)[C@H](O)[C@@H](O)[C@@H](C)[C@H]1CC[C@H]2[C@@H]3COC(=O)[C@H]4C[C@H](O)[C@H](O)C[C@]4(C)[C@H]3CC[C@]12C | 4 | -6 | Non-toxic | Active |  |  |
| CC[C@@H](C(C)C)[C@H](O)[C@@H](O)[C@@H](C)[C@H]1CC[C@H]2[C@@H]3CC(=O)N[C@H]4C[C@H](O)[C@H](O)C[C@]4(C)[C@H]3CC[C@]12C | 3 | -14 | Non-toxic | Active |  |  |
| CC[C@@H](C(C)C)[C@H](O)[C@@H](O)[C@@H](C)[C@H]1CC[C@H]2[C@@H]3CNC(=O)[C@H]4C[C@H](O)[C@H](O)C[C@]4(C)[C@H]3CC[C@]12C | 21 | -1 | Non-toxic | Active |  | IC50 (NIH3T3 [9]): 12.5 µM |
| CC[C@H](C(C)C)[C@H](O)[C@@H](O)[C@@H](C)[C@H]1CC[C@H]2[C@@H]3COC(=O)[C@H]4C[C@H](F)CC[C@]4(C)[C@H]3CC[C@]12C | 25 | -21 | Non-toxic | Active | Toxic |  |
| CC(C)[C@@H](C)[C@@H](O)[C@H](O)[C@@H](C)[C@H]1CC[C@H]2[C@@H]3COC(=O)[C@H]4C[C@H](O)[C@H](O)C[C@]4(C)[C@H]3CC[C@]12C | 12 | -7 | Non-toxic | Active |  |  |
| CC[C@@H](C(C)C)[C@H](O)[C@@H](O)[C@@H](C)[C@H]1CC[C@H]2[C@@H]3CC(=O)[C@H]4C[C@H](F)CC[C@]4(C)[C@H]3CC[C@]12C | 23 | -16 | Non-toxic | Active | Toxic |  |
| CC[C@@H](C(C)C)[C@H](O)[C@@H](O)[C@@H](C)[C@H]1CC[C@H]2[C@@H]3COC(=O)[C@H]4C[C@H](O)[C@H](O)C[C@]4(C)[C@H]3CC[C@]12C | 37 | -24 | Non-toxic | Active | Non-toxic | Activity (L6 [5]): Dose-dependent effect; Activity (L6 [6]): 8.2%; fold change (FC) (Rattus norvegicus [10]): 6.5; fold change (FC) (Rattus norvegicus [11]): 2.5; fold change (FC) (Rattus norvegicus [12]): 2.5; fold change (FC) (Rattus norvegicus [13]): 4.5; fold change (FC) (Rattus norvegicus [14]): 1.4; Activity (Rattus norvegicus [15]): inactive; fold change (FC) (Rattus norvegicus [16]): 2.1; fold change (FC) (Rattus norvegicus [17]): 1.3; fold change (FC) (Rattus norvegicus [18]): 1.3; fold change (FC) (Rattus norvegicus [19]): 1.7; Activity (Rattus norvegicus [20]): 14.2%; Activity (Rattus norvegicus [21]): Active; Activity (L6 [8]): 36.9% |
